Common to all, as to type: cell-based
The target of assay [1] is T1, RNA polymerase II (Mus musculus) (UniProt P08775+Q8CFI7+P97760+A0A3Q4L2S8+Q80UW8+P61219+P62488+Q923G2+P60898+O08740+Q63871+P62876). The experiment in a line: Inhibition of RNA polymerase II in mouse B16-F1 migrating cells assessed as fold change in Lgals3-RNA stability at 0.1 mM measured by ChIP-seq analysis relative to control cells.
The target in assay [2] is T1, RNA polymerase II (Mus musculus). The experiment in a line: Inhibition of RNA polymerase II in mouse B16-F1 migrating cells assessed as fold change in Pgp-RNA stability at 0.1 mM measured by […] analysis relative to control cells.
Assay [3] has the same target. As to the kind of experiment: Inhibition of RNA polymerase II in mouse B16-F1 migrating cells assessed as fold change in Alkbh2-RNA stability at 0.1 mM measured by […] analysis relative to control cells.
Assay [4] has the same target. The experiment in a line: Inhibition of RNA polymerase II in mouse B16-F1 migrating cells assessed as fold change in Rpl27-RNA stability at 0.1 mM measured by […] analysis relative to control cells.
Assay [5] has the same target. The experiment in a line: Inhibition of RNA polymerase II in mouse B16-F1 migrating cells assessed as fold change in Rpl7-RNA stability at 0.1 mM measured by […] analysis relative to control cells.
The target is the same in assay [6]. As to the kind of experiment: Inhibition of RNA polymerase II in mouse B16-F1 migrating cells assessed as fold change in Kdelr1-RNA stability at 0.1 mM measured by ChIP-seq analysis relative to control cells. The gist of the method:
(§1)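 Mouse B16-F1 melanoma cells grown to confluence on fibronectin in DMEM/10% FCS at 37 °C, 7% CO2. Migration induced by multiple scratches and 3 h incubation; unscratched controls. DRB 0.1 mM added 3 h before lysis. RNA from poly A-selected mRNA was sequenced (RNA-seq, three replicates per DRB group). Fold change computed for DRB-treated migrating vs DRB-treated control cells; cutoffs fold change >1.3, FDR <0.05.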

For assay [7] the target is unchanged. As to the kind of experiment: Inhibition of RNA polymerase II in mouse B16-F1 migrating cells assessed as fold change in Lamp2-RNA stability at 0.1 mM measured by ChIP-seq analysis relative to control cells.
The target is the same in assay [8]. The experiment in a line: Inhibition of RNA polymerase II in mouse B16-F1 migrating cells assessed as fold change in Cd2ap-RNA stability at 0.1 mM measured by […] analysis relative to control cells. The gist of the method:
as §1

Assay [9] has the same target. The experiment in a line: Inhibition of RNA polymerase II in mouse B16-F1 migrating cells assessed as fold change in Dpy19l4-RNA stability at 0.1 mM measured by ChIP-seq analysis relative to control cells.
For assay [10] the target is unchanged. The experiment in a line: Inhibition of RNA polymerase II in mouse B16-F1 migrating cells assessed as fold change in Otud6b-RNA stability at 0.1 mM measured by […] analysis relative to control cells.
The target is the same in assay [11]. As to the kind of experiment: Inhibition of RNA polymerase II in mouse B16-F1 migrating cells assessed as fold change in Mbtd1-RNA stability at 0.1 mM measured by ChIP-seq analysis relative to control cells.
Assay [12] shares this target. The experiment in a line: Inhibition of RNA polymerase II in mouse B16-F1 migrating cells assessed as fold change in Trappc8-RNA stability at 0.1 mM measured by […] analysis relative to control cells.
The target is the same in assay [13]. The experiment in a line: Inhibition of RNA polymerase II in mouse B16-F1 migrating cells assessed as fold change in Brd2-RNA stability at 0.1 mM measured by […] analysis relative to control cells.
For assay [14] the target is unchanged. As to the kind of experiment: Inhibition of RNA polymerase II in mouse B16-F1 migrating cells assessed as fold change in Fxr1-RNA stability at 0.1 mM measured by ChIP-seq analysis relative to control cells.
For assay [15] the target is unchanged. The experiment in a line: Inhibition of RNA polymerase II in mouse B16-F1 migrating cells assessed as fold change in Zfp280c-RNA stability at 0.1 mM measured by […] analysis relative to control cells.
Assay [16] concerns the target Histone-lysine N-methyltransferase EZH2 (Mus musculus) (UniProt Q61188). The experiment in a line: Inhibition of EZH2 in mouse B16-F1 migrating cells assessed as fold change in H3K27me3-independent regulated Cep290-mRNA expression at 3 uM measured by […] analysis relative to control cells. The gist of the method: (§2)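 Confluent B16-F1 cells on fibronectin-coated plates were scratched at multiple sites, washed once with DMEM and left to migrate 3 h in growth medium (37 °C, 7% CO2); unscratched cells served as control. GSK343 (3 µM) was added 3 h before lysis. Poly A mRNA was sequenced (RNA-seq), with 5 replicates for untreated and 3 for treated cells. Differential expression was called by linear model with batch correction, at FDR <0.05 and fold change ≥1.3.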

The target is the same in assay [17]. As to the kind of experiment: Inhibition of EZH2 in mouse B16-F1 migrating cells assessed as fold change in H3K27me3-independent regulated Klf15-mRNA expression at 3 uM measured by […] analysis relative to control cells. The gist of the method:
as §2

Assay [18] shares this target. The experiment in a line: Inhibition of EZH2 in mouse B16-F1 migrating cells assessed as fold change in H3K27me3-buffered regulated 1810058I24Rik-mRNA expression at 3 uM measured by ChIP-seq analysis relative to control cells. Put shortly: (§3)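 Confluent B16-F1 cells on fibronectin-coated plates, cultured at 37 °C and 7% CO2, were scratched at multiple sites to induce migration. They were then held 3 h in growth medium containing 3 µM GSK343, with the inhibitor added 3 h before lysis. Unscratched cells served as controls. Poly A mRNA was analysed by RNA-seq (n=3 GSK343, n=5 controls). Linear models removed batch effects, and buffered genes were those altered only under GSK343 (FDR <0.05, fold change >1.3).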

For assay [19] the target is unchanged. The experiment in a line: Inhibition of EZH2 in mouse B16-F1 migrating cells assessed as fold change in H3K27me3-buffered regulated A130010J15Rik-mRNA expression at 3 uM measured by […] analysis relative to control cells. Put shortly:
as §3

Assay [20] has the same target. As to the kind of experiment: Inhibition of EZH2 in mouse B16-F1 migrating cells assessed as fold change in H3K27me3-buffered regulated Rnf145-mRNA expression at 3 uM measured by […] analysis relative to control cells. Put shortly: as §2
The target is the same in assay [21]. As to the kind of experiment: Inhibition of EZH2 in mouse B16-F1 migrating cells assessed as fold change in H3K27me3-buffered regulated Rassf1-mRNA expression at 3 uM measured by […] analysis relative to control cells. Put shortly: as §3
Assay [22] has the same target. As to the kind of experiment: Inhibition of EZH2 in mouse B16-F1 migrating cells assessed as fold change in H3K27me3-buffered regulated Paxbp1-mRNA expression at 3 uM measured by […] analysis relative to control cells. Put shortly: as §3
Assay [23] shares this target. The experiment in a line: Inhibition of EZH2 in mouse B16-F1 migrating cells assessed as fold change in H3K27me3-buffered regulated Foxa1-mRNA expression at 3 uM measured by […] analysis relative to control cells. Put shortly: as §3
The target is the same in assay [24]. As to the kind of experiment: Inhibition of EZH2 in mouse B16-F1 migrating cells assessed as fold change in H3K27me3-buffered regulated Spag1-mRNA expression at 3 uM measured by […] analysis relative to control cells. Put shortly: as §2

Here are results for 2 compounds from ChEMBL document CHEMBL5674883, “The Heterochromatin Landscape in Migrating Cells and the Importance of H3K27me3 for Associated Transcriptome Alterations” (Cells, 2018).

Each structure is given as a SMILES string.

Histone-lysine N-methyltransferase EZH2 (Mus musculus), sequence (Q61188 whole entry): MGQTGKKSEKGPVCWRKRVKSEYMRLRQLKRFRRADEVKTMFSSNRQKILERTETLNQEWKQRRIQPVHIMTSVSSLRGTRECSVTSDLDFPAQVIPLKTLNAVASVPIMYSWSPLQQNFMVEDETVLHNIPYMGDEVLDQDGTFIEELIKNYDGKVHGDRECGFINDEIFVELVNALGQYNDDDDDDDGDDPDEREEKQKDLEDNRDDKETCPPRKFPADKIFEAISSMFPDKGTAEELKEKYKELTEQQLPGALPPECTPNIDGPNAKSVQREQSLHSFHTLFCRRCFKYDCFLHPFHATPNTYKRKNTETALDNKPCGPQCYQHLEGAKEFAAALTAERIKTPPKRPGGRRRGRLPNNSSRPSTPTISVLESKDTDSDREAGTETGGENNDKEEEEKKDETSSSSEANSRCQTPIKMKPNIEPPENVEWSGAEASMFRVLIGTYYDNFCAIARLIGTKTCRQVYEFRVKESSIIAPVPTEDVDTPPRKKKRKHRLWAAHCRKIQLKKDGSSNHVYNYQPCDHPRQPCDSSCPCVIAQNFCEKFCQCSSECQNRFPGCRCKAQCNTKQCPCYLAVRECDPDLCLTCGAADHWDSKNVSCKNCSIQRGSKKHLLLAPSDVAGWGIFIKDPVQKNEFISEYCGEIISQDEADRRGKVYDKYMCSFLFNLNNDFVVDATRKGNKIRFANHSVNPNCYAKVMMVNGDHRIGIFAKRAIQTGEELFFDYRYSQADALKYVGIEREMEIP

Consider `OC[C@H]1O[C@@H](n2cnc3cc(Cl)c(Cl)cc32)[C@H](O)[C@@H]1O`, for which the log2FC in [1] came out at 0.95; in assay [2], 0.82; in [3] it was 0.66; in assay [4] it was 0.51; in [5], 0.41; in assay [6], 0.4. Also, the log2FC in [7] is -0.43; in [8] it was -0.57; in assay [9] it was -0.58; in [10], -0.6; in [11], -0.62; in assay [12] it was -0.62. In addition, the figures for the log2FC in assay [13], in assay [14] and in assay [15] were -0.66, -0.67 and -0.98, respectively.

For the compound `CCCc1cc(C)[nH]c(=O)c1CNC(=O)c1cc(-c2ccnc(N3CCN(C)CC3)c2)cc2c1cnn2C(C)C`, the log2FC in [16] was -0.62; in [17], -0.5; in [18] it was 0.47; in assay [19] it was -0.42; in [20] it was -0.49; in assay [21] it was -0.52. The log2FC in [22] was -0.55; in assay [23], -0.77; in [24] it was -0.78.
